Publication PMC6590913 (Journal of medicinal chemistry, 2019)

What was measured:
[1] = test system: bleomycin-induced dermal fibrosis; assay: Bleomycin-induced dermal fibrosis in mice; format: in vivo, mouse
[2] = test system: CTGF gene expression; assay: qPCR for LPA-stimulated expression of CTGF in primary dermal fibroblasts; format: cell-based, human; details: for Effect on CTGF gene expression: then LPA 1 h, primary human dermal fibroblasts
[3] = test system: Rho/MRTF/SRF-mediated gene transcription (SRE.L); assay: Gα12-stimulated SRE.L luciferase reporter assay in PC3 cells; format: cell-based; details: for IC50: Homo sapiens, PC-3, read-out: SRE.L IC50; for SRE.L activity: Table 2 sidechain SAR, PC3 cells
Outline: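 PC-3 cells plated at 20,000/well in DMEM with 10% FBS. Next day they were lipofected with 56 ng SRE.L luciferase reporter plus 2 ng/well Gα12 Q231L or pcDNA. After 4 h, medium was switched to 0.5% FBS DMEM, and compound or DMSO was added overnight. Viability was then read by WST-1 (450 nm), and cells were lysed for luciferase. Mean of n = 3.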

[4] = Pharmacokinetic studies in mice; format: in vivo, female CD-1 mice; details: mouse, IV
Outline: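 Female CD-1 mice were dosed iv and/or po, with compound in 15% DMSO/15% PEG-400/70% PBS (v/v). Blood (50 μL) was sampled at 0.5, 2, 4 and 7 h, and plasma was frozen at -80 °C. Plasma levels were measured by a validated LC–MS/MS method. Parameters were derived non-compartmentally.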

[5] = test system: Rho/MRTF/SRF-mediated gene transcription (SRE.L); assay: Gα12-stimulated SRE.L luciferase reporter assay in HEK293T cells; format: cell-based; details: for SRE.L activity: Figure 4, HEK293T cells, analogs with modified thioether
[6] = Cytotoxicity in the SRE.L assay determined by CellTiter-Fluor; format: cell-based; details: human, cells of the SRE.L assay
[7] = test system: cells of the SRE.L assay; assay: as above; format: cell-based
[8] = test system: bleomycin-induced dermal fibrosis; details: mice; cited from earlier work
[9] = test system: Rho/MRTF/SRF-mediated gene transcription (SRE.L); assay: SRE.L luciferase reporter assay, cell line not stated; format: cell-based; details: for SRE.L activity: Figure 3, heterocycle and carboxylic acid replacements
Outline: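 Gα12-stimulated SRE.L luciferase reporter in transiently transfected PC-3 or HEK293T cells. PC-3 format: 20,000 cells/well in 10% FBS/DMEM, next day co-transfected with SRE.L luciferase reporter plus Gα12 Q231L or empty pcDNA (Lipofectamine 2000). After 4 h, switched to 0.5% FBS/DMEM with test compound or DMSO overnight. WST-1 viability read at 450 nm, then lysis and luciferase read.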

[10] = test system: bleomycin-induced lung fibrosis; details: mice, dose of 300 mg/kg; cited from earlier work

O=C(O)CCSc1nnc(-c2ccc(Cl)cc2Cl)o1 [8j, 3-((5-(2,4-dichlorophenyl)-1,3,4-oxadiazol-2-yl)thio)propanoic acid]
Bleomycin-induced fibrotic effects (dermal thickness and hydroxyproline content) vs bleomycin/vehicle control ([1]; 10 mg/kg PO, 14 days): significant effects | Bleomycin-induced fibrotic effects (dermal thickness and hydroxyproline content) ([1]; 0.1, 1 and 10 mg/kg/day by oral gavage, 14 days): dose-dependently reduce | Effect on CTGF gene expression ([2]; 48 h pre-treatment): neither 8j nor 19f had any significant effect | Effect on CTGF gene expression ([2]; 72 h pre-treatment): dose-dependently reduced CTGF gene expression

O=C(O)CSc1nnc(-c2ccc(Cl)cc2Cl)o1 [8p]
IC50 [3]: > 100000 nM | SRE.L activity [3]: activity was completely lost

O=C(O)CCCSc1nnc(-c2ccc(Cl)cc2Cl)o1 [8q, 4-((5-(2,4-dichlorophenyl)-1,3,4-oxadiazol-2-yl)thio)butanoic acid]
clearance rate relative to 8j [4]: ~3 fold

O=C(O)CCCCSc1nnc(-c2ccc(Cl)cc2Cl)o1 [8r, 5-((5-(2,4-dichlorophenyl)-1,3,4-oxadiazol-2-yl)thio)pentanoic acid]
IC50 [3]: 43 nM

O=C(O)CCCSc1nnc(-c2ccc(Br)cc2Cl)o1 [8x, 4-((5-(4-bromo-2-chlorophenyl)-1,3,4-oxadiazole-2-yl)thio)butanoic acid]
Improvement in SRE.L activity relative to 8q ([5]; 4-Cl replaced by 4-Br): 10 fold

O=C(O)CCCSc1nnc(-c2ccc(C3CC3)cc2Cl)o1 [19f, 4-((5-(2-chloro-4-cyclopropylphenyl)-1,3,4-oxadiazol-2-yl)thio)butanoic acid]
Bleomycin-induced dermal fibrosis ([1]; 3 and 10 mg/kg PO, both doses, 14 days): significantly reduced bleomycin-induced dermal fibrosis | In vivo potency relative to 8j ([1]; bleomycin-induced dermal fibrosis): at least 3 fold | Improvement in SRE.L potency relative to 8s ([5]; Me replaced by c-Pr): 100 fold | IC50 [3]: 0.0012 nM | Effect on CTGF gene expression ([2]; 48 h pre-treatment): neither 8j nor 19f had any significant effect | Potency on CTGF gene expression relative to 8j ([2]; 72 h pre-treatment): ~ 100 x | Effect on CTGF gene expression ([2]; 72 h pre-treatment): dose-dependently reduced CTGF gene expression

COC(=O)c1ccc2c(c1)NC(=O)/C2=C(\Nc1ccc(N(C)C(=O)CN2CCN(C)CC2)cc1)c1ccccc1 [Nintedanib]
IC50 [6]: < 30 µM | Cytotoxicity ([7]; at 10 uM): some cytotoxicity | Minimum dose effective at preventing bleomycin-induced dermal thickness [8]: 30 mg/kg/day | Cytotoxicity in the CTGF assay ([2]; at 10^−5 M): cytotoxic | CTGF expression, % of DMSO control ([2]; at 10^−6 M): 45 % of DMSO control

Cc1ccc(=O)n(-c2ccccc2)c1 [Pirfenidone, reference compound]
IC50 ([9]; read-out: SRE.L assay IC50): > 100 µM | Effect on bleomycin-induced lung fibrosis [10]: attenuate bleomycin-induced lung fibrosis | Concentration above which cytotoxic ([7]; CellTiter-Fluor): > 100 µM | CTGF expression, % control ([2]; at 10^−5 M): 91 % control

CCOC(=O)CCSc1nnc(-c2ccc(Cl)cc2Cl)o1 [compound 6, Ethyl 3-((5-(2,4-dichlorophenyl)-1,3,4-oxadiazol-2-yl)thio)propanoate]
SRE.L activity [3]: maintained activity

CNC(=O)CCSc1nnc(-c2ccc(Cl)cc2Cl)o1 [compound 9, 3-((5-(2,4-dichlorophenyl)-1,3,4-oxadiazol-2-yl)thio)-N-methylpropanamide]
IC50 [3]: > 100000 nM | SRE.L activity [3]: unsuccessful

O=C(O)CCCOc1nnc(-c2ccc(Cl)cc2Cl)o1 [compound 11, 4-((5-(2,4-dichlorophenyl)-1,3,4-oxadiazol-2-yl)oxy)butanoic acid]
SRE.L activity [5]: almost complete loss in activity

O=C(O)CSCc1nnc(-c2ccc(Cl)cc2Cl)o1 [compound 13, 2-(((5-(2,4-dichlorophenyl)-1,3,4-oxadiazol-2-yl)methyl)thio)acetic acid]
SRE.L activity [5]: almost complete loss in activity

O=C(O)CCCS(=O)(=O)c1nnc(-c2ccc(Cl)cc2Cl)o1 [compound 21, 4-((5-(2,4-dichlorophenyl)-1,3,4-oxadiazol-2-yl)sulfonyl)butanoic acid]
SRE.L activity [5]: activity was lost

O=C(O)CCSc1nnc(-c2cccnc2)o1 [compound 22]
SRE.L activity [9]: complete loss in activity

O=C(O)CCSc1nnc(-c2ccncc2)o1 [compound 23]
SRE.L activity [9]: complete loss in activity

Cc1occc1-c1nnc(SCCC(=O)O)o1 [compound 24]
SRE.L activity [9]: complete loss in activity

c1ccc(-c2nnc(SCCC3OCCCO3)o2)cc1 [compound 28]
SRE.L activity [9]: abolished activity

O=C(O)CCCc1nnc(-c2ccc(Cl)cc2Cl)o1 [compound 29]
SRE.L activity [5]: almost complete loss in activity
